Measured values taken from ChEMBL document CHEMBL1137907, “Anticancer activity of 3-O-acyl and alkyl-(-)-epicatechin derivatives” (Bioorg Med Chem Lett, 2004).

How the values were obtained:
SK-OV-3 = experiment: In vitro inhibitory concentration against SKOV3 cell line in MTT assay was determined after 3 days incubation; type: functional, cell-based; settings: Homo sapiens, SK-OV-3, 72 h
Outline: (§1)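 MTT viability read-out in 96-well format, per Mosmann's method. Values are means of three experiments.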

U373 MG = experiment: In vitro inhibitory concentration against U373MG cell line in MTT assay was determined after 3 days incubation; type: functional, cell-based, U-373MG ATCC; settings: Homo sapiens, 72 h; outline: as §1
PC-3 = experiment: In vitro inhibitory concentration against PC-3 cell line in MTT assay was determined after 3 days incubation; type: functional, cell-based; settings: Homo sapiens, PC-3, 72 h; outline: as §1

Row | Compound | IC50 (SK-OV-3) [µM] | IC50 (PC-3) [µM] | IC50 (U373 MG) [µM]
1 | O=C(O[C@@H]1Cc2c(O)cc(O)cc2O[C@@H]1c1ccc(O)c(O)c1)c1cc(F)cc(F)c1 | 78.2 | 58.7 | 64.5
2 | O=C(O[C@@H]1Cc2c(O)cc(O)cc2O[C@@H]1c1ccc(O)c(O)c1)c1cc(O)c(O)c(O)c1 [EPICATECHIN GALLATE] | 185 | 168 | 157
3 | COc1cc(C(=O)O[C@@H]2Cc3c(O)cc(O)cc3O[C@@H]2c2ccc(O)c(O)c2)cc(OC)c1OC | 50.1 | 51.3 | 57.2

The next lines start with results.

Row | IC50 (SK-OV-3) [µM] | IC50 (PC-3) [µM] | Compound | IC50 (U373 MG) [µM]
4 | 47.3 | 45.2 | O=C(O[C@@H]1Cc2c(O)cc(O)cc2O[C@@H]1c1ccc(O)c(O)c1)c1ccc(OC(F)(F)F)cc1 | 50.3
5 | 61 | 71.9 | O=C(O[C@@H]1Cc2c(O)cc(O)cc2O[C@@H]1c1ccc(O)c(O)c1)c1cc(F)c(F)c(F)c1 | 59.2
6 | 38.2 | 32.5 | COc1cc(CO[C@@H]2Cc3c(O)cc(O)cc3O[C@@H]2c2ccc(O)c(O)c2)cc(OC)c1OC | 29.8
7 | > 500 | > 500 | Oc1cc(O)c2c(c1)O[C@H](c1ccc(O)c(O)c1)[C@H](O)C2 [(-)-EPICATECHIN] | > 500
